From ChEMBL document CHEMBL1156274, “Potent arylsulfonamide inhibitors of tumor necrosis factor-alpha converting enzyme able to reduce activated leukocyte cell adhesion molecule shedding in cancer cell models” (J Med Chem, 2010)

Assays:
[1] = target: T1, Interstitial collagenase (Homo sapiens, UniProt P03956); assay: Inhibition of MMP1 by fluorometric assay
T1 sequence (P03956 whole entry): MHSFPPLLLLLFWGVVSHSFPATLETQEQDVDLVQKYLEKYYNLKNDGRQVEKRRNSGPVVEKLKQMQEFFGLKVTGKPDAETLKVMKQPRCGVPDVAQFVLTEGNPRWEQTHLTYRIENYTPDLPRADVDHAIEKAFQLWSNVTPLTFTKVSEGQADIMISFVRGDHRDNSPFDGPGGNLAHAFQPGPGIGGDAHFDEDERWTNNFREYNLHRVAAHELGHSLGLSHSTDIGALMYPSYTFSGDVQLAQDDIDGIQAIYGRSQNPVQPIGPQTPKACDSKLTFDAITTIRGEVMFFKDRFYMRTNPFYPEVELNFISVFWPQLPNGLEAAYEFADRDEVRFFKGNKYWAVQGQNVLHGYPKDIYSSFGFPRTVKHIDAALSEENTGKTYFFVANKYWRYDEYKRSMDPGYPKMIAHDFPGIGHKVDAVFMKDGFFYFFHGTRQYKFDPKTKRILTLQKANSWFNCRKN

[2] = target: 72 kDa type IV collagenase (Homo sapiens, UniProt P08253)
[3] = target: Matrix metalloproteinase-9 (Homo sapiens, UniProt P14780); assay: Inhibition of MMP9 by fluorometric assay
[4] = target: Matrix metalloproteinase-14 (Homo sapiens, UniProt P50281); assay: Inhibition of human recombinant MMP14 by fluorometric assay
Outline: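 Fluorogenic substrate Mca-Lys-Pro-Leu-Gly-Leu-Dap(Dnp)-Ala-Arg-NH2 (2 μM final). Enzymes: APMA-activated (2 mM, 2 h, 37 °C) pro-MMP-1 at 2.0 nM; MMP-14 catalytic domain at 1.0 nM. Each enzyme preincubated 4 h at 25 °C with seven inhibitor concentrations in Tris 50 mM pH 7.5, NaCl, CaCl2, Brij-35, 1% DMSO. Fluorescence (ex 325/em 395 nm) read every 15 s for 20 min.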

[5] = target: T2, Disintegrin and metalloproteinase domain-containing protein 17 (Homo sapiens, UniProt P78536); assay: Inhibition of human recombinant ADAM17 by fluorometric assay
[6] = target: T3, Disintegrin and metalloproteinase domain-containing protein 10 (Homo sapiens, UniProt O14672); assay: Inhibition of human recombinant ADAM10 by fluorometric assay
T3 sequence (O14672 whole entry): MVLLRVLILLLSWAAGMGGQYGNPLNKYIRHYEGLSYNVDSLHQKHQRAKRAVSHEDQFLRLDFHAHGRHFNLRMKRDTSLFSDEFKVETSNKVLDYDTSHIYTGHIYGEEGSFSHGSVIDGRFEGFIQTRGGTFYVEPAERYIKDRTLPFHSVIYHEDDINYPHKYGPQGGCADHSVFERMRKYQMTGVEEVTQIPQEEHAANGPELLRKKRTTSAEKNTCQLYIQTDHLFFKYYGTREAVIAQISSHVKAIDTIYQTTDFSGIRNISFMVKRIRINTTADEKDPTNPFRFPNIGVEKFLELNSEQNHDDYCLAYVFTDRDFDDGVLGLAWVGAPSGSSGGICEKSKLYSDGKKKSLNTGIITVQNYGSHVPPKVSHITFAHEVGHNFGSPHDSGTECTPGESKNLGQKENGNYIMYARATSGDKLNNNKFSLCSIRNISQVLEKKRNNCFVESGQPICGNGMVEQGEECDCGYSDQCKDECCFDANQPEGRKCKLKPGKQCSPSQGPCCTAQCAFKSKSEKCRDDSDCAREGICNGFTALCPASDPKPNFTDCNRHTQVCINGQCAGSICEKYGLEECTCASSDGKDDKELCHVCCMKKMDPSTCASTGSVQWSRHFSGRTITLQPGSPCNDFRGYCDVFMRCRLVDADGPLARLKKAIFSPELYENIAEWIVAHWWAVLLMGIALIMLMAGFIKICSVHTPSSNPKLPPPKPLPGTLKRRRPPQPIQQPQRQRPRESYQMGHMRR
Outline: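 Recombinant human ADAM-10 (20 nM) preincubated with seven inhibitor concentrations for 1 h at 37 °C in Tris 25 mM, ZnCl2 25 μM, Brij-35 0.005%, pH 9. Fluorogenic substrate Mca-Lys-Pro-Leu-Gly-Leu-Dap(Dnp)-Ala-Arg-NH2 at 10 μM final. Fluorescence (ex 325/em 395 nm) monitored every 15 s for 20 min. IC50 from initial velocities versus inhibitor-free control; mean of three independent experiments in duplicate.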

[7] = target: T2, Disintegrin and metalloproteinase domain-containing protein 17; details: for inhibition: A2774, at 10 µM; for IC50: A2774
[8] = target: T2, Disintegrin and metalloproteinase domain-containing protein 17; assay: Inhibition of ADAM17 in human A2774 cells assessed as inhibition of constitutive sALCAM release by ELISA; format: cell-based
[9] = target: T2, Disintegrin and metalloproteinase domain-containing protein 17; assay: Inhibition of ADAM17 in human A2774 cells assessed as inhibition of pervanadate-induced sALCAM release by ELISA; format: cell-based
[10] = target: T2, Disintegrin and metalloproteinase domain-containing protein 17; assay: Inhibition of ADAM17 in human A2774 cells assessed as inhibition of EGF-induced sALCAM release by ELISA; format: cell-based
[11] = target: T2, Disintegrin and metalloproteinase domain-containing protein 17; assay: Inhibition of ADAM17 in human SKOV3 cells assessed as inhibition of constitutive sALCAM release by ELISA; format: cell-based, SK-OV-3
[12] = test system: SK-OV-3; assay: Cytotoxicity against human SKOV3 cells after 72 hrs by MTT assay; format: cell-based; details: sk-ov-3, 72 h
Outline: (§1)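 Cell lines grown in RPMI 1640 with 10% heat-inactivated FCS, 2 mM glutamine and penicillin-streptomycin at 37 °C, 5% CO2. Seeded at 2 × 10^3 cells/well and exposed to a range of inhibitor concentrations (DMSO stocks) for 24, 48 or 72 h at 37 °C. MTT added for 4 h, formazan dissolved in DMSO, absorbance read at 540 nm; mean of triplicates.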

[13] = target: T2, Disintegrin and metalloproteinase domain-containing protein 17; assay: Inhibition of ADAM17 in human SKOV3 cells assessed as inhibition of EGF-induced sALCAM release by ELISA; format: cell-based, SK-OV-3
[14] = target: T2, Disintegrin and metalloproteinase domain-containing protein 17; assay: Inhibition of ADAM17 in human MCF7 cells assessed as inhibition of constitutive sALCAM release by ELISA; format: cell-based
[15] = target: T2, Disintegrin and metalloproteinase domain-containing protein 17; assay: Inhibition of ADAM17 in human MCF7 cells assessed as inhibition of pervanadate-induced sALCAM release by ELISA; format: cell-based
[16] = target: T2, Disintegrin and metalloproteinase domain-containing protein 17; assay: Inhibition of ADAM17 in human MCF7 cells assessed as inhibition of EGF-induced sALCAM release by ELISA; format: cell-based
[17] = target: T2, Disintegrin and metalloproteinase domain-containing protein 17; assay: Inhibition of ADAM17 in human MDA-MB-468 cells assessed as inhibition of constitutive sALCAM release by ELISA; format: cell-based
[18] = target: T2, Disintegrin and metalloproteinase domain-containing protein 17; assay: Inhibition of ADAM17 in human MDA-MB-468 cells assessed as inhibition of pervanadate-induced sALCAM release by ELISA; format: cell-based
[19] = target: T2, Disintegrin and metalloproteinase domain-containing protein 17; assay: Inhibition of ADAM17 in human MDA-MB-468 cells assessed as inhibition of EGF-induced sALCAM release by ELISA; format: cell-based
[20] = target: T2, Disintegrin and metalloproteinase domain-containing protein 17; assay: Inhibition of ADAM17 in human GI-CA-N cells assessed as inhibition of constitutive sALCAM release by ELISA; format: cell-based
[21] = target: T2, Disintegrin and metalloproteinase domain-containing protein 17; assay: Inhibition of ADAM17 in human GI-CA-N cells assessed as inhibition of pervanadate-induced sALCAM release by ELISA; format: cell-based
[22] = Cytotoxicity against human A2774 cells after 72 hrs by MTT assay; format: cell-based; details: a2774, 72 h; outline: as §1
[23] = test system: MCF7; assay: Cytotoxicity against human MCF7 cells after 72 hrs by MTT assay; format: cell-based; details: mcf7, 72 h; outline: as §1
[24] = test system: MDA-MB-468; assay: Cytotoxicity against human MDA-MB-468 cells after 72 hrs by MTT assay; format: cell-based; details: mda-mb-468, 72 h; outline: as §1
[25] = Cytotoxicity against human GI-CA-N cells after 72 hrs by MTT assay; format: cell-based; outline: as §1

Chain of Matrix metalloproteinase-9 (P14780 whole entry): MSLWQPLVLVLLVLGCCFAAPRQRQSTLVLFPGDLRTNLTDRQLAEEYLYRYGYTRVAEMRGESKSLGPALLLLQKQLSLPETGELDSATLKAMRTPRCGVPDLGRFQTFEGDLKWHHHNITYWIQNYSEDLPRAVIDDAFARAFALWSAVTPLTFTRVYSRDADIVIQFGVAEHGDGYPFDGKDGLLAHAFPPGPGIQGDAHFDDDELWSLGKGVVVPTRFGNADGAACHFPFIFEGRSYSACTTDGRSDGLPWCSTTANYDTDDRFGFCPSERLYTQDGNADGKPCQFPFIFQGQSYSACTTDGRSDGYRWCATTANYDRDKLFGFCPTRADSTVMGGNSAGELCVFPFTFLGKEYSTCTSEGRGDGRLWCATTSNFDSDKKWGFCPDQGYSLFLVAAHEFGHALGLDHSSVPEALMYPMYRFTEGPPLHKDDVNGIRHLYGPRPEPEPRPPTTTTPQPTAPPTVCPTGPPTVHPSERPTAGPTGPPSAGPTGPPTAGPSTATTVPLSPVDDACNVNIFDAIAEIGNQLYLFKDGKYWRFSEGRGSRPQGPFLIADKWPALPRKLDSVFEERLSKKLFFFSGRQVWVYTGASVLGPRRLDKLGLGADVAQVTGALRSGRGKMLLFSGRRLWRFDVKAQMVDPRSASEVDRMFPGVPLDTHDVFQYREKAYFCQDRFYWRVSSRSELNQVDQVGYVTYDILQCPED
T2 sequence (P78536 whole entry, the tested form may be a part): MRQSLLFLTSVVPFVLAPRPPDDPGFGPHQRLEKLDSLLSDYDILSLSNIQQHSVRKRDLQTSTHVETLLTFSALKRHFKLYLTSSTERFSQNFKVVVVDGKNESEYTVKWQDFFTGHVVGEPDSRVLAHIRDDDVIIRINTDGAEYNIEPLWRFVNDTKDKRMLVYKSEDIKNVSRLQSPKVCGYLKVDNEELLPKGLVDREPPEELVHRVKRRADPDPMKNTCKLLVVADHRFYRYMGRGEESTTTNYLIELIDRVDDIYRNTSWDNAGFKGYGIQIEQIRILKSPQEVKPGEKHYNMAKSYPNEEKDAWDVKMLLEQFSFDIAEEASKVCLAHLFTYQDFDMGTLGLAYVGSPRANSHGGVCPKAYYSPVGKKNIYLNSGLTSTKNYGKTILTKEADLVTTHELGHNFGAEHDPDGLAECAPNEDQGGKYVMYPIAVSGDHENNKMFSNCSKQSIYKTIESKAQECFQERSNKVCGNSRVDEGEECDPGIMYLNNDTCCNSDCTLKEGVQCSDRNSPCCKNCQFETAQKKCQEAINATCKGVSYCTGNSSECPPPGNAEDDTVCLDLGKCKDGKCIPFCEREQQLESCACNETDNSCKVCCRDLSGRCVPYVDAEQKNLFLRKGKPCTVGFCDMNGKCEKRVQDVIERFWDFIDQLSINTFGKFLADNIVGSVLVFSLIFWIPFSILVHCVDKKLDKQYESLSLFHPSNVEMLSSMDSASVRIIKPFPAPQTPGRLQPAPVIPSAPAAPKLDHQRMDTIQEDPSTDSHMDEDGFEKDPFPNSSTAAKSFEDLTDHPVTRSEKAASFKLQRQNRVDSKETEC
Chain of 72 kDa type IV collagenase (P08253 whole entry): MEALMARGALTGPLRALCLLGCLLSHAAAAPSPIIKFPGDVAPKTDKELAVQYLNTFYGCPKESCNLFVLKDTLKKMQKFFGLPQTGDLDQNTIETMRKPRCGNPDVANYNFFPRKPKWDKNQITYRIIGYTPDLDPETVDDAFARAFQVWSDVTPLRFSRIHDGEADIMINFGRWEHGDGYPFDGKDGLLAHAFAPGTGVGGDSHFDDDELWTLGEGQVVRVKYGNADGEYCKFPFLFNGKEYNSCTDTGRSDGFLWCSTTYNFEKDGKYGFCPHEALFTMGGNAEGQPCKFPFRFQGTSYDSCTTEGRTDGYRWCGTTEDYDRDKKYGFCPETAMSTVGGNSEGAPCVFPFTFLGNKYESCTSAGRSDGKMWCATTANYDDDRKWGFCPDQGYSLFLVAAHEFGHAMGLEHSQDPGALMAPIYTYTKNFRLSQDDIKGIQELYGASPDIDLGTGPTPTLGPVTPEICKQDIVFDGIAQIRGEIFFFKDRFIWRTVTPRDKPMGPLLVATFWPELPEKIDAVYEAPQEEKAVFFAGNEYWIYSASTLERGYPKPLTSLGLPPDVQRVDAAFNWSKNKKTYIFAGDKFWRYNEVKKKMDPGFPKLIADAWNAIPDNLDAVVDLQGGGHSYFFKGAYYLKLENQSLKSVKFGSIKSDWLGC

| Structure (SMILES) | IC50 [1] | IC50 [2] | IC50 [3] | IC50 [4] | IC50 [5] | IC50 [6] | inhibition [7] | further results |
| --- | --- | --- | --- | --- | --- | --- | --- | --- |
| O=C(CNS(=O)(=O)c1ccc(Br)cc1)NO | 270 nM | 40 nM | 290 nM | 360 nM | 3900 nM |  | 13% |  |
| COc1ccc(S(=O)(=O)N(CC(C)C)[C@@H](C(=O)NO)C(C)C)cc1 | 56 nM | 29 nM | 7.2 nM | 16 nM | 1100 nM |  | 9% |  |
| CC(C)CN(CC(=O)NO)S(=O)(=O)c1ccc(-c2ccccc2)cc1 |  |  |  |  | 53000 nM |  | 14% |  |
| CC(=O)NCC[C@@H](NS(=O)(=O)c1ccc(-c2ccccc2)cc1)C(=O)NO | 196 nM | 0.7 nM | 8.6 nM | 34 nM | 300 nM |  |  |  |

Compounds with a lower IC50 [5], results first:

| IC50 [1] | IC50 [2] | IC50 [3] | IC50 [4] | IC50 [5] | IC50 [6] | inhibition [7] | Structure (SMILES) | further results |
| --- | --- | --- | --- | --- | --- | --- | --- | --- |
| 4 nM | 1.5 nM | 1.1 nM | 0.9 nM | 210 nM |  |  | O=C(NO)[C@@H](CCN1C(=O)c2ccccc2C1=O)NS(=O)(=O)c1ccc(Br)cc1 |  |
| 400 nM | 21 nM | 13 nM | 29 nM | 59 nM | 2000 nM |  | CC#CCOc1ccc(S(=O)(=O)N(CC(C)C)[C@H](CCN2C(=O)c3ccccc3C2=O)C(=O)NO)cc1 |  |
| 1100 nM | 17 nM | 46 nM | 210 nM | 1.6 nM | 240 nM |  | CC#CCOc1ccc(S(=O)(=O)N[C@H](CCNC(=O)OCc2ccccc2)C(=O)NO)cc1 | IC50 [8]: 260 nM; IC50 [9]: 11 nM; IC50 [10]: 890 nM; Activity [12]: Not Active; IC50 [13]: 3.2 nM; IC50 [14]: 1600 nM; IC50 [15]: 53 nM; IC50 [16]: 420 nM; IC50 [17]: 420 nM; IC50 [18]: 1100 nM; IC50 [19]: 110 nM; IC50 [20]: 90 nM; IC50 [21]: 500 nM; Activity [22]: Not Active; Activity [23]: Not Active; Activity [24]: Not Active; Activity [25]: Not Active; IC50 [7]: 11 nM |
| 350 nM | 4.2 nM | 3.5 nM | 4.3 nM | 0.7 nM | 190 nM |  | CC#CCOc1ccc(S(=O)(=O)N[C@H](CCN2C(=O)c3ccccc3C2=O)C(=O)NO)cc1 | IC50 [8]: 1100 nM; IC50 [9]: 15 nM; IC50 [10]: 550 nM; IC50 [11]: 2600 nM; Activity [12]: Not Active; IC50 [13]: 4.3 nM; IC50 [14]: 1400 nM; IC50 [15]: 51 nM; IC50 [16]: 760 nM; IC50 [17]: 1700 nM; IC50 [18]: 800 nM; IC50 [19]: 280 nM; IC50 [20]: 97 nM; IC50 [21]: 73 nM; Activity [22]: Not Active; Activity [23]: Not Active; Activity [24]: Not Active; Activity [25]: Not Active; IC50 [7]: 15 nM |
